The values below come from ChEMBL document CHEMBL2069306, “Sequences in the HSP90 promoter form G-quadruplex structures with selectivity for disubstituted phenyl bis-oxazole derivatives” (Bioorg Med Chem Lett, 2012).

The subject of test [1] is Nucleic Acid. Kind of test: Binding affinity to HSP90A quadruplex DNA assessed as change in melting temperature at 2 uM by FRET melting assay. The class given is nucleic-acid assay. Particulars: Homo sapiens. The method in brief: (§1)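 FAM/TAMRA dual-labelled oligonucleotides diluted to 400 nM in 60 mM potassium cacodylate pH 7.4. Annealed at 95 °C for 10 min, then cooled to RT over 3–3.5 h. Compound diluted from a 1 mM stock (10% DMSO/90% 1 mM HCl) to 2× in buffer and mixed 1:1 with DNA. Fluorescence read every 0.5 °C over 30–100 °C with a 30 s hold. ΔTm from curve fitting; triplicate.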

Test [2] has as its system Nucleic Acid. The test is described as follows: Binding affinity to HSP90B quadruplex DNA assessed as change in melting temperature at 2 uM by FRET melting assay. Particulars: Homo sapiens. The class given is nucleic-acid assay. An outline of the steps: as §1
Test [3] has as its system Nucleic Acid. Kind of test: Binding affinity to human 21-mer telomeric quadruplex F21T DNA assessed as change in melting temperature at 2 uM by FRET melting assay. It counts as nucleic-acid assay. An outline of the steps:
as §1

For test [4], the system named is Nucleic Acid. Kind of test: Binding affinity to c-kit2 quadruplex DNA assessed as change in melting temperature at 2 uM by FRET melting assay. The class given is nucleic-acid assay. Particulars: Homo sapiens. An outline of the steps:
as §1

Test [5] concerns Nucleic Acid. Kind of test: Binding affinity to k-ras quadruplex DNA assessed as change in melting temperature at 2 uM by FRET melting assay. It counts as nucleic-acid assay. Particulars: Homo sapiens. The method in brief:
as §1

The subject of test [6] is Nucleic Acid. The test is described as follows: Binding affinity to human G4 telomeric quadruplex DNA assessed as change in melting temperature at 1 uM by FRET melting assay. The class given is nucleic-acid assay. The method in brief:
as §1

Test [7] deals with Nucleic Acid. Kind of test: Binding affinity to human G4 telomeric quadruplex DNA assessed as change in melting temperature at 2 uM by FRET melting assay. It counts as nucleic-acid assay. An outline of the steps: as §1
Test [8] deals with Nucleic Acid. Kind of test: Binding affinity to HSP90A quadruplex DNA assessed as change in melting temperature at 1 uM by FRET melting assay. The class given is nucleic-acid assay. Particulars: Homo sapiens. The method in brief: as §1
Test [9] concerns Nucleic Acid. The test is described as follows: Binding affinity to HSP90B quadruplex DNA assessed as change in melting temperature at 1 uM by FRET melting assay. It counts as nucleic-acid assay. Particulars: Homo sapiens. The method in brief: as §1
Test [10] deals with Nucleic Acid. Kind of test: Binding affinity to double stranded DNA assessed as change in melting temperature at 1 uM by FRET melting assay. It counts as nucleic-acid assay. The method in brief: as §1
The subject of test [11] is Nucleic Acid. The test is described as follows: Binding affinity to double stranded DNA assessed as change in melting temperature at 2 uM by FRET melting assay. The class given is nucleic-acid assay. An outline of the steps: as §1
The test system of test [12] is Nucleic Acid. Kind of test: Binding affinity to human 21-mer telomeric quadruplex F21T DNA assessed as change in melting temperature at 1 uM by FRET melting assay. The class given is nucleic-acid assay. An outline of the steps: as §1
Test [13] relates to Nucleic Acid. Kind of test: Binding affinity to c-kit2 quadruplex DNA assessed as change in melting temperature at 1 uM by FRET melting assay. The class given is nucleic-acid assay. Particulars: Homo sapiens. The method in brief: as §1
For test [14], the system named is Nucleic Acid. Kind of test: Binding affinity to k-ras quadruplex DNA assessed as change in melting temperature at 1 uM by FRET melting assay. Particulars: Homo sapiens. It counts as nucleic-acid assay. The method in brief:
as §1

The subject of another test is A549. Kind of test: Antiproliferative activity against human A549 cells after 96 hrs by neubauer haemocytometer analysis. Conditions: in the assay text read “sulforhodamine B assay” for “neubauer haemocytometer analysis”. It counts as functional, cell-based. An outline of the steps:
(§2)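 Cancer lines seeded at 1000–4000 cells/well and WI38 fibroblasts at 6000/well, then grown 24 h. Compound added over a concentration range for 96 h. Cells fixed with 10% TCA (30 min, 4 °C), stained with 0.4% sulforhodamine B (15 min, RT), dye solubilized in 10 mM Tris base, A540 read. Normalized to untreated cells; IC50 interpolated at 50% absorbance. Triplicate.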

The test system of another test is MCF7. The test is described as follows: Antiproliferative activity against human MCF7 cells after 96 hrs by neubauer haemocytometer analysis. It counts as functional, cell-based. Conditions: in the assay text read “sulforhodamine B assay” for “neubauer haemocytometer analysis”. The method in brief: as §2
A general note: The SRB assay estimates cell density from bound dye.

Test [15] can be described thus: Antiproliferative activity against human RCC4 cells after 96 hrs by neubauer haemocytometer analysis. The class given is functional, cell-based. Particulars: in the assay text read “sulforhodamine B assay” for “neubauer haemocytometer analysis”. An outline of the steps:
as §2

The nature of test [16]: Antiproliferative activity against human 786-O cells after 96 hrs by neubauer haemocytometer analysis. The class given is functional, cell-based. Conditions: 786-0; in the assay text read “sulforhodamine B assay” for “neubauer haemocytometer analysis”. An outline of the steps:
as §2

The subject of another test is MIA PaCa-2. The test is described as follows: Antiproliferative activity against human MIAPaCa2 cells after 96 hrs by neubauer haemocytometer analysis. It counts as functional, cell-based. Conditions: in the assay text read “sulforhodamine B assay” for “neubauer haemocytometer analysis”. The method in brief:
as §2

In a further test the test system is WI-38. Kind of test: Antiproliferative activity against human WI38 cells after 96 hrs by neubauer haemocytometer analysis. The class given is cell-based. Conditions: in the assay text read “sulforhodamine B assay” for “neubauer haemocytometer analysis”. The method in brief:
as §2

For test [17], the system named is duplex DNA. Kind of test: Binding affinity to duplex DNA assessed as change in melting temperature at 3 uM by FRET melting assay. Particulars: Homo sapiens.
Test [18] concerns duplex DNA. The description is as above. Conditions: Homo sapiens. This is another data set of the same source.
The test system of test [19] is duplex DNA. The description is as above. Particulars: Homo sapiens. This is another data set of the same source.

In the case of `CN1CCN(CCc2ccc(-c3ncc(-c4ccc(-c5cnc(-c6ccc(CCN7CCN(C)CC7)cc6)o5)cc4)o3)cc2)CC1`, the ΔTm in the test with Nucleic Acid [1], with Nucleic Acid [2], in the test with Nucleic Acid [3], with Nucleic Acid [4] and in the test on Nucleic Acid [5] was less than 5 °C in each case.
For `CC(C)N(Cc1ccc(-c2ncc(-c3cccc(-c4cnc(-c5ccc(CN(C(C)C)C(C)C)cc5)o4)c3)o2)cc1)C(C)C`, the ΔTm (commonly the change in melting temperature against a reference sample) is less than 2 °C with Nucleic Acid [6]; 2 °C in the test with Nucleic Acid [7]; 8 °C in the test on Nucleic Acid [8]; 8 °C in the test with Nucleic Acid [1]; 8 °C with Nucleic Acid [9]; 9 °C in the test with Nucleic Acid [2]. Further, the ΔTm with Nucleic Acid [10] and in the test on Nucleic Acid [11] was 1 °C each time.
Regarding `c1cc(-c2cnc(-c3ccc(OCCN4CCCC4)cc3)o2)cc(-c2cnc(-c3ccc(OCCN4CCCC4)cc3)o2)c1`, the ΔTm with Nucleic Acid [6] is less than 2 °C; in the test with Nucleic Acid [7], less than 2 °C; in the test on Nucleic Acid [8] it was 7 °C; with Nucleic Acid [1] it was 14 °C; in the test on Nucleic Acid [9], 2 °C; in the test with Nucleic Acid [2], 6 °C. The ΔTm with Nucleic Acid [10] and in the test on Nucleic Acid [11] was 0 °C in each case.
Turning to `c1cc(-c2cnc(-c3ccc(OCCCN4CCCC4)cc3)o2)cc(-c2cnc(-c3ccc(OCCCN4CCCC4)cc3)o2)c1`, the ΔTm is less than 2 °C in the test with Nucleic Acid [6]; less than 2 °C in the test with Nucleic Acid [7]; 7 °C in the test on Nucleic Acid [8]; 14 °C in the test with Nucleic Acid [1]; 2 °C in the test on Nucleic Acid [9]; 6 °C in the test on Nucleic Acid [2]. The ΔTm with Nucleic Acid [10] and in the test with Nucleic Acid [11] was 0 °C in each case.
In the case of `c1cc(-c2cnc(-c3ccc(CN4CCOCC4)cc3)o2)cc(-c2cnc(-c3ccc(CN4CCOCC4)cc3)o2)c1`, the ΔTm in the test with Nucleic Acid [6] was less than 2 °C; in the test with Nucleic Acid [7] it was 2 °C; in the test with Nucleic Acid [8], 6 °C; with Nucleic Acid [1] it was 6 °C; with Nucleic Acid [9], 5 °C; in the test with Nucleic Acid [2], 6 °C. Also, the ΔTm in the test on Nucleic Acid [10] and with Nucleic Acid [11] was 0 °C in each case.
As to `c1cc(-c2cnc(-c3cccc(CN4CCCCC4)c3)o2)cc(-c2cnc(-c3cccc(CN4CCCCC4)c3)o2)c1`, the ΔTm in the test on Nucleic Acid [6] was less than 2 °C; with Nucleic Acid [7], less than 2 °C; with Nucleic Acid [8], 5 °C; in the test with Nucleic Acid [1] it was 8 °C; in the test with Nucleic Acid [9], 3 °C; in the test with Nucleic Acid [2] it was 6 °C. Also, the ΔTm in the test on Nucleic Acid [10] and in the test on Nucleic Acid [11] was 1 °C each time.
With `CN1CCN(CCc2ccc(-c3ncc(-c4cccc(-c5cnc(-c6ccc(CCN7CCN(C)CC7)cc6)o5)c4)o3)cc2)CC1`, the ΔTm with Nucleic Acid [6] is less than 2 °C; in the test on Nucleic Acid [7] it was 2 °C; in the test on Nucleic Acid [8], 14 °C; in the test with Nucleic Acid [1], 23 °C; in the test with Nucleic Acid [9], 2 °C; in the test on Nucleic Acid [2] it was 7 °C. Besides, the ΔTm in the test with Nucleic Acid [10] is 0 °C; in the test on Nucleic Acid [11], 0 °C; in the test with Nucleic Acid [12] it was less than 2 °C; in the test on Nucleic Acid [3], 2 °C; in the test on Nucleic Acid [13], less than 2 °C; in the test with Nucleic Acid [4] it was 2 °C. Besides, the ΔTm in the test on Nucleic Acid [14] is 7 °C; in the test with Nucleic Acid [5], 17 °C; in the test on duplex DNA [17], less than 1 °C; in the test with duplex DNA [18], less than 1 °C; in the test on duplex DNA [19] it was less than 1 °C. The IC50 in the test on A549 is 1.02 µmol; with MCF7, 1.32 µmol; in test [15], 0.94 µmol; in test [16], 1.33 µmol; in the test on MIA PaCa-2, 1.25 µmol; with WI-38, 2.59 µmol.
On to `c1cc(-c2cnc(-c3ccc(CN4CCCCCC4)cc3)o2)cc(-c2cnc(-c3ccc(CN4CCCCCC4)cc3)o2)c1`, for which the ΔTm in the test with Nucleic Acid [6] is 3 °C; with Nucleic Acid [7], 7 °C; in the test on Nucleic Acid [8] it was 8 °C; in the test with Nucleic Acid [1] it was 9 °C; with Nucleic Acid [9], 9 °C; in the test on Nucleic Acid [2], 11 °C. Also, the ΔTm with Nucleic Acid [10] and in the test on Nucleic Acid [11] was 1 °C throughout.
On to `c1cc(-c2cnc(-c3ccc(OCCCCN4CCCC4)cc3)o2)cc(-c2cnc(-c3ccc(OCCCCN4CCCC4)cc3)o2)c1`, for which the ΔTm with Nucleic Acid [6] turned out to be 2 °C; with Nucleic Acid [7], 15 °C; in the test on Nucleic Acid [8], 5 °C; in the test with Nucleic Acid [1], 19 °C; in the test with Nucleic Acid [9] it was 2 °C; in the test with Nucleic Acid [2] it was 5 °C. Besides, the ΔTm with Nucleic Acid [10] and in the test on Nucleic Acid [11] was 0 °C throughout.
Take `c1cc(-c2cnc(-c3ccc(CN4CCCC4)cc3)o2)cc(-c2cnc(-c3ccc(CN4CCCC4)cc3)o2)c1`: the ΔTm in the test on Nucleic Acid [6] is 2 °C; in the test on Nucleic Acid [7] it was 6 °C; with Nucleic Acid [8], 7 °C; with Nucleic Acid [1], 14 °C; with Nucleic Acid [9], 2 °C; in the test with Nucleic Acid [2], 4 °C. Besides, the ΔTm in the test on Nucleic Acid [10] and in the test with Nucleic Acid [11] was 0 °C each time.
In the case of `CN1CCN(Cc2ccc(-c3ncc(-c4cccc(-c5cnc(-c6ccc(CN7CCN(C)CC7)cc6)o5)c4)o3)cc2)CC1`, the ΔTm in the test on Nucleic Acid [6] is less than 2 °C; in the test with Nucleic Acid [7] it was 2 °C; with Nucleic Acid [8], 7 °C; with Nucleic Acid [1], 16 °C; with Nucleic Acid [9], 3 °C; in the test on Nucleic Acid [2], 12 °C. Besides, the ΔTm in the test on Nucleic Acid [10] and in the test on Nucleic Acid [11] was 0 °C each time.
